Results reported in ChEMBL document CHEMBL5058577, “EUbOPEN Chemogenomics Library 2 (Multiplex)” (2022).

Test system: U2OS
Test: Multiplex assay against U2OS
Type: toxicity, cell-based
Settings: human
Outline: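 Compound was added to live cells that had been stained at seeding with Hoechst33342, BioTracker Green Microtubule Cytoskeleton Dye, MitoTracker Red and Annexin V Alexa Fluor 680, and imaging followed on a CQ1 microscope at 37°C and 5% CO2. CellPathfinder machine-learning gating divided cells into Hoechst high-intensity objects or normal cells, normal cells into healthy, pyknosed or fragmented nuclei, and pyknosed cells into mitotic or apoptotic. Tubulin, mitochondrial-mass and membrane-permeability phenotypes are per cents of healthy-nucleus cells.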

[1] = 12 h, 1 µM, compound concentration 1 uM, replicate 1
[2] = 12 h, 1 µM, compound concentration 1 uM, replicate 2
[3] = 12 h, 10 µM, compound concentration 10 uM, replicate 1
[4] = 12 h, 10 µM, compound concentration 10 uM, replicate 2
[5] = 24 h, 1 µM, compound concentration 1 uM, replicate 1
[6] = 24 h, 1 µM, compound concentration 1 uM, replicate 2
[7] = 24 h, 10 µM, compound concentration 10 uM, replicate 1
[8] = 24 h, 10 µM, compound concentration 10 uM, replicate 2
[9] = 48 h, 1 µM, compound concentration 1 uM, replicate 1
[10] = 48 h, 1 µM, compound concentration 1 uM, replicate 2
[11] = 48 h, 10 µM, compound concentration 10 uM, replicate 1
[12] = 48 h, 10 µM, compound concentration 10 uM, replicate 2

C[C@@H]1CC(=O)Nc2cccc(-c3ccc4c(c3)c(-c3cnn(C)c3)nn4C)c2N1
Population Apoptotic (%) [1]: 92%
Population Fragmented Nuclei (%) [1]: 20%
Population Healthy Nuclei (%) [1]: 73%
Population Hoechst High Intensity Objects (%) [1]: 1%
Population Membrane Permeable-Phenotype (%) [1]: 7%
Population Mitochondria Different-Phenotype (%) [1]: 4%
Population Mitotic Cells (%) [1]: 7%
Population Normal (%) [1]: 98%
Population Pyknosed Nuclei (%) [1]: 6%
Population Tubulin-Different-Phenotype (%) [1]: 6%
Total Cell Count [1]: 233
Population Apoptotic (%) [2]: 88%
Population Fragmented Nuclei (%) [2]: 16%
Population Healthy Nuclei (%) [2]: 75%
Population Membrane Permeable-Phenotype (%) [2]: 5%
Population Mitochondria Different-Phenotype (%) [2]: 2%
Population Mitotic Cells (%) [2]: 11%
Population Pyknosed Nuclei (%) [2]: 7%
Population Tubulin-Different-Phenotype (%) [2]: 2%
Total Cell Count [2]: 116
Population Apoptotic (%) [3]: 86%
Population Fragmented Nuclei (%) [3]: 29%
Population Healthy Nuclei (%) [3]: 58%
Population Hoechst High Intensity Objects (%) [3]: 2%
Population Membrane Permeable-Phenotype (%) [3]: 11%
Population Mitochondria Different-Phenotype (%) [3]: 11%
Population Mitotic Cells (%) [3]: 13%
Population Normal (%) [3]: 97%
Population Pyknosed Nuclei (%) [3]: 12%
Population Tubulin-Different-Phenotype (%) [3]: 8%
Total Cell Count [3]: 235
Population Apoptotic (%) [4]: 33%
Population Fragmented Nuclei (%) [4]: 21%
Population Healthy Nuclei (%) [4]: 74%
Population Hoechst High Intensity Objects (%) [4]: 1%
Population Membrane Permeable-Phenotype (%) [4]: 7%
Population Mitochondria Different-Phenotype (%) [4]: 7%
Population Mitotic Cells (%) [4]: 66%
Population Normal (%) [4]: 98%
Population Pyknosed Nuclei (%) [4]: 4%
Total Cell Count [4]: 76
Population Apoptotic (%) [5]: 95%
Population Fragmented Nuclei (%) [5]: 20%
Population Healthy Nuclei (%) [5]: 71%
Population Hoechst High Intensity Objects (%) [5]: 2%
Population Membrane Permeable-Phenotype (%) [5]: 5%
Population Mitochondria Different-Phenotype (%) [5]: 2%
Population Mitotic Cells (%) [5]: 4%
Population Normal (%) [5]: 97%
Population Pyknosed Nuclei (%) [5]: 7%
Population Tubulin-Different-Phenotype (%) [5]: 2%
Total Cell Count [5]: 294
Population Apoptotic (%) [6]: 100%
Population Fragmented Nuclei (%) [6]: 22%
Population Healthy Nuclei (%) [6]: 74%
Population Hoechst High Intensity Objects (%) [6]: 1%
Population Membrane Permeable-Phenotype (%) [6]: 1%
Population Mitochondria Different-Phenotype (%) [6]: 1%
Population Mitotic Cells (%) [6]: 0%
Population Normal (%) [6]: 98%
Population Pyknosed Nuclei (%) [6]: 4%
Population Tubulin-Different-Phenotype (%) [6]: 0%
Total Cell Count [6]: 152
Population Apoptotic (%) [7]: 90%
Population Fragmented Nuclei (%) [7]: 24%
Population Healthy Nuclei (%) [7]: 63%
Population Hoechst High Intensity Objects (%) [7]: 4%
Population Membrane Permeable-Phenotype (%) [7]: 7%
Population Mitochondria Different-Phenotype (%) [7]: 6%
Population Mitotic Cells (%) [7]: 10%
Population Normal (%) [7]: 95%
Population Pyknosed Nuclei (%) [7]: 11%
Population Tubulin-Different-Phenotype (%) [7]: 3%
Total Cell Count [7]: 266
Population Apoptotic (%) [8]: 83%
Population Fragmented Nuclei (%) [8]: 15%
Population Healthy Nuclei (%) [8]: 78%
Population Hoechst High Intensity Objects (%) [8]: 1%
Population Membrane Permeable-Phenotype (%) [8]: 6%
Population Mitochondria Different-Phenotype (%) [8]: 1%
Population Mitotic Cells (%) [8]: 16%
Population Normal (%) [8]: 98%
Population Pyknosed Nuclei (%) [8]: 6%
Population Tubulin-Different-Phenotype (%) [8]: 4%
Total Cell Count [8]: 97
Population Apoptotic (%) [9]: 100%
Population Fragmented Nuclei (%) [9]: 19%
Population Healthy Nuclei (%) [9]: 73%
Population Hoechst High Intensity Objects (%) [9]: 1%
Population Membrane Permeable-Phenotype (%) [9]: 4%
Population Mitochondria Different-Phenotype (%) [9]: 2%
Population Mitotic Cells (%) [9]: 0%
Population Normal (%) [9]: 98%
Population Pyknosed Nuclei (%) [9]: 6%
Population Tubulin-Different-Phenotype (%) [9]: 3%
Total Cell Count [9]: 437
Population Fragmented Nuclei (%) [10]: 13%
Population Healthy Nuclei (%) [10]: 77%
Population Membrane Permeable-Phenotype (%) [10]: 2%
Population Pyknosed Nuclei (%) [10]: 8%
Population Tubulin-Different-Phenotype (%) [10]: 2%
Total Cell Count [10]: 224
Population Apoptotic (%) [11]: 100%
Population Fragmented Nuclei (%) [11]: 28%
Population Healthy Nuclei (%) [11]: 65%
Population Hoechst High Intensity Objects (%) [11]: 3%
Population Membrane Permeable-Phenotype (%) [11]: 8%
Population Mitochondria Different-Phenotype (%) [11]: 3%
Population Mitotic Cells (%) [11]: 0%
Population Normal (%) [11]: 96%
Population Pyknosed Nuclei (%) [11]: 5%
Population Tubulin-Different-Phenotype (%) [11]: 5%
Total Cell Count [11]: 394
Population Fragmented Nuclei (%) [12]: 23%
Population Healthy Nuclei (%) [12]: 71%
Population Hoechst High Intensity Objects (%) [12]: 4%
Population Membrane Permeable-Phenotype (%) [12]: 3%
Population Mitochondria Different-Phenotype (%) [12]: 0%
Population Normal (%) [12]: 95%
Population Pyknosed Nuclei (%) [12]: 4%
Population Tubulin-Different-Phenotype (%) [12]: 3%
Total Cell Count [12]: 149
